Results taken from ChEMBL document CHEMBL5715960, “Epigenetic Co-Deregulation of EZH2/TET1 is a Senescence-Countering, Actionable Vulnerability in Triple-Negative Breast Cancer” (Theranostics, 2019).
Active and inactive are the calls of the source. The calls are words filed in the database; no cut-off is given here.

Legend:
MDA-MB-453 = assay: Antiproliferative activity in human MDA-MB-453 cells assessed as increase in SA-beta-gal positive cells at 2 uM for 5 days by SA-beta-gal staining analysis; type: functional, cell-based; conditions: time 5.0 day
Procedure, shortened: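 GSK343 2 µM or DMSO for 5 days, then chromogenic SA-β-gal staining and counting of positive cells. Triplicate; mean ± SD.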

MDA-MB-436 [1] = assay: Effect on human MDA-MB-436 cells assessed as increase in TET1 transcription by qRT-PCR analysis; type: functional, cell-based
Procedure, shortened: (§1)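 qRT-PCR of TET1, TET2 and TET3 transcripts in breast cancer cells exposed to GSK343 (2 µM unless otherwise indicated), shown relative to DMSO-treated cells. Mean ± SD, triplicate unless stated.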

BT-474 [2] = assay: Effect on human BT-474 cells assessed as increase in TET2 transcription by qRT-PCR analysis; type: functional, cell-based; procedure, shortened: as §1
MDA-MB-231 [3] = assay: Induction of cell cycle arrest in human MDA-MB-231 cells assessed as accumulation of cells at S phase measured at 2 uM by BrdU/PI staining based flow cytometric analysis (reference value: 44.6%); type: functional
MCF7 = assay: Cytotoxicity against human MCF7 cells at 0.5 to 2 uM for 2 days by Guava viacount assay; type: toxicity, cell-based; conditions: mcf7, 48 h, dose 0.5-2 µM, time 2 day
Procedure, shortened: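 Cells plated at 2 × 10^4 (24-well) or 1 × 10^5 (12-well), exposed to a range of GSK343 concentrations for 2 days against DMSO solvent control; cell number and viability read by Guava ViaCount flow cytometry, relative to DMSO. Triplicate; mean ± SD.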

MDA-MB-231 [4] = assay: Effect on […] in human MDA-MB-231 cells assessed as repression in TET1 promoter H3K27me3 by ChiP-qPCR analysis; type: functional, cell-based
Procedure, shortened: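 Cells treated with GSK343 or DMSO; chromatin immunoprecipitated with anti-EZH2 or anti-H3K27me3 antibody and quantified by qPCR with primers for the TET1 promoter; input as internal control, IgG as negative control.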

MDA-MB-231 [5] = assay: Induction of apoptosis in human MDA-MB-231 cells assessed as increase in accumulation of cells at G1 phase in presence of adriamycin by BrdU/PI-based cell cycle analysis; type: functional
Procedure, shortened: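 Cell cycle by BrdU/PI staining and flow cytometry, giving G1, S and G2 fractions. Cells received 0.005 µg/ml adriamycin with or without 2 µM GSK343, or DMSO. Mean ± SD.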

MDA-MB-436 [6] = assay: Effect on human MDA-MB-436 cells assessed as increase in TET1 protein level by qRT-PCR analysis
BT-474 [7] = assay: Effect on human BT-474 cells assessed as increase in TET3 transcription by qRT-PCR analysis; type: functional, cell-based; procedure, shortened: as §1

## CCCc1cc(C)[nH]c(=O)c1CNC(=O)c1cc(-c2ccnc(N3CCN(C)CC3)c2)cc2c1cnn2C(C)C
MDA-MB-453
  Activity: Active
MDA-MB-436 [1]
  Activity: Active
BT-474 [2]
  Activity: inactive
MDA-MB-231 [3]
  Activity: 16.1%
MCF7
  Activity: Non-Toxic
MDA-MB-231 [4]
  Activity: Active
MDA-MB-231 [5]
  Activity: Active
MDA-MB-436 [6]
  Activity: Active
BT-474 [7]
  Activity: inactive
